# Measured values published in PubChem BioAssay.
# Active and inactive are the calls of the source.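 The calls were made as follows, unless noted: active = inhibition of the reporter signal at or above 50%; inactive = inhibition below 50%.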
# Experiments:
# [1] = inhibitors of TNFa-induced NFkB p65 translocation, primary screen, imaging, HUVEC, MLSMR starter and 10KST1 sets (AID 438;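 active = inhibition above 20% together with a positive visual image hit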;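 also: compound added about 3h40 before a 20 min TNFalpha stimulation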;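 as to inhibition: signal is the nuclear over cytoplasmic p65 intensity ratio per well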); conditions: HUVEC TNFa-induced p65 nuclear translocation; cell count: measured here: nuclei count (cytotoxicity indicator), at 2.08 µM; inhibition: at 2 µM, stronger effect = higher value, 0% TNFa-plus-vehicle, 100% no-TNFa wells
# [2] = inhibitors of mutant huntingtin aggregation, primary screen, imaging, exon1htt(103Q)mCFP cells, high-content imaging (AID 483;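 active = visual image review flags a hit and inhibition of aggregation exceeds 20%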;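 also: compound exposure lasted 3 days before fixation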;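 as to nuclei count: percent of the per-plate median nuclei count of sample wells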); conditions: exon1htt(103Q)mCFP cell line, aggregate imaging, at 2 µM; inhibition of aggregation: stronger effect = higher value; nuclei count: measured here: cell count, toxicity
# [3] = inhibitors of E-selectin induction by TNFa, primary screen, imaging, HUVEC, immunofluorescence, MLSMR starter and 10KST1 sets (AID 487;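 active = visually confirmed hit in the image check and inhibition above 20%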;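 as to inhibition: signal is fraction of cell area covered by stained E-selectin grains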;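 as to nuclei count: 100% = median nuclei count of all wells on the same plate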); conditions: HUVEC TNFalpha-induced E-selectin immunofluorescence imaging, at 2 µM; inhibition: stronger effect = higher value; nuclei count: measured here: cell number, toxicity
# [4] = molecular target: Voltage-gated potassium channel subunit beta-2 (Rattus norvegicus) (UniProt P62483); assay: KvBeta enzyme negative modulators, primary screen, biochemical, NADPH fluorescence (AID 622;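 active = fluorescence slope higher than the sample average by over 3 SD, cut at about -0.22 in these data, passing the limit was not always enough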;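 also: slope of raw intensity against log time taken from 70 to 1610 s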); conditions: recombinant KvBeta, 4-cyanobenzaldehyde reduction, at 10 µM, stronger effect = higher value
# [5] = molecular target: Voltage-gated potassium channel subunit beta-2 (Rattus norvegicus) (UniProt P62483); assay: KvBeta positive modulators, primary screen, biochemical, NADPH fluorescence (AID 623;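 active = NADPH fluorescence slope more negative than the mean of all samples by about 3 SD, 99.7% confidence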;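 also: fluorescence intensity change per second fitted from 20 to 320 s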); conditions: Recombinant KvBeta, NADPH fluorescence decrease slope, 10 min; at 10 µM; stronger effect = lower value
# [6] = molecular target: Muscarinic acetylcholine receptor M4 (Homo sapiens) (UniProt P08173); assay: compounds altering M4/GIRK thallium flux, either direction, primary screen, M4 allosteric agonist project, cell-based, HEK293 M4/GIRK, BTC-AM (AID 625;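 active = fluorescence slope after compound addition differing from the mean of all tested samples at 99.7% confidence, mostly higher but some lower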;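 also: thallium influx through GIRK channels coupled to M4 in HEK293 cells with BTC-AM dye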); conditions: at 10 µM, actives lie on both sides
# Summary of the method: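 Assay system: HEK293 cells with M4 receptor and GIRK channels / Controls: carbachol and DMSO controls / Schedule: 1 h dye loading, 2 min kinetic read / Technique: kinetic fluorescence with BTC-AM dye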
# [7] = inhibitors of Sendai virus-induced IRF3 signaling, primary screen, TLR/RLR signaling modifier project, cell-based, Sendai virus stimulus, luciferase, 10K MLSCN set (AID 602276;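 active = inhibition at or above 50% at 10 µM; inactive = inhibition below 50%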;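 also: firefly luciferase from ISG56 promoter only with Renilla not read in this screen; 0% = Sendai virus plus DMSO and 100% = medium plus DMSO without virus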); conditions: HEK293 RL24 IRF3 luciferase reporter, at 10 µM, stronger effect = higher value
# [8] = inhibitors of poly I:C-induced TLR3 signaling, primary screen, cell-based, poly I:C stimulus, luciferase, 10K MLSCN set (AID 602277); conditions: HEK293-TLR3 RL24 IRF3 luciferase reporter, at 10 µM, stronger effect = higher value
# Sequence of Voltage-gated potassium channel subunit beta-2 (Rattus norvegicus) (P62483 whole entry, looked up): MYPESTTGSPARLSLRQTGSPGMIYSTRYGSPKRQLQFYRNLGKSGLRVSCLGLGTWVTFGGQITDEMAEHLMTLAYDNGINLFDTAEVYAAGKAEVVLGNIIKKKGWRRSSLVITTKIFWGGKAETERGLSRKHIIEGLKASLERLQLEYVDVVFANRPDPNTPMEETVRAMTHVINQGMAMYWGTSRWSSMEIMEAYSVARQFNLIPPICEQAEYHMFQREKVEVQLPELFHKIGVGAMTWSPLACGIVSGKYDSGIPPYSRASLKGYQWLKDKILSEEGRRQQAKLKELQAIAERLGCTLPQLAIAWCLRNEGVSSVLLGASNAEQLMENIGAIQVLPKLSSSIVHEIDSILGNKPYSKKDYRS
# Sequence of Muscarinic acetylcholine receptor M4 (Homo sapiens) (P08173 whole entry, looked up): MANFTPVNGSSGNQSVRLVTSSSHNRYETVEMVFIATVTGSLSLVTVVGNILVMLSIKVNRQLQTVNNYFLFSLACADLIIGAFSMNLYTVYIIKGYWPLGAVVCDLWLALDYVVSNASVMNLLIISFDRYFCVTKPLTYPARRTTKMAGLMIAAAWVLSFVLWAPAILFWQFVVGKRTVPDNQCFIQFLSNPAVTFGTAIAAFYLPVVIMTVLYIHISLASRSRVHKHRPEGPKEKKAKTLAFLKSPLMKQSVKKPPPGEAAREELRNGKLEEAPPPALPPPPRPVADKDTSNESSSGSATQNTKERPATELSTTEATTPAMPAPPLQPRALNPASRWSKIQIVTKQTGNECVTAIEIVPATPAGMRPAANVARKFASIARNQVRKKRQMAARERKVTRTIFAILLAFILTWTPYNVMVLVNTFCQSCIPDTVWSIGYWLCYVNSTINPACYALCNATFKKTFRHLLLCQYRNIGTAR
SMILES,cell count [1],inhibition [1],inhibition of aggregation [2],nuclei count [2],inhibition [3],nuclei count [3],fluorescence slope [4],NADPH fluorescence slope [5],fluorescence slope [6],inhibition [7],inhibition [8]
O=c1c2c3nc4ccccc4nc3n(CC3CCCO3)c2ncn1CCc1ccccc1 (centres undefined),440,-3.2% (inactive),-0.4% (inactive),116%,-90.8% (inactive),107%,-0.378 (inactive),-1.1e-05 (inactive),0.00514 (inactive),12.8% (inactive),19.1% (inactive)
CCOc1ccc(-n2c(C)nc3c(cnn3-c3ccc(Cl)cc3)c2=O)cc1,238,-9% (inactive),-23.6% (inactive),96.9%,2.1% (inactive),109%,-0.58 (inactive),-4.1e-06 (inactive),0.00771 (inactive),-2.74% (inactive),-8.54% (inactive)
C=CCN1C(=O)/C(=C2\SC(N3CCOCC3)=NC2=O)c2cc(Br)ccc21,418,3.5% (inactive),22.3% (inactive),100%,-76% (inactive),86.1%,-0.519 (inactive),-8.4e-05 (inactive),0.00286 (inactive),-11.1% (inactive),-37.3% (inactive)
Cn1nc(-c2ccc(C(=O)NCC3CCCO3)cc2)c2ccccc2c1=O (centres undefined),796,-3.5% (inactive),37.8% (inactive),104%,-18.3% (inactive),116%,-0.574 (inactive),-5.3e-05 (inactive),0.00681 (inactive),19.3% (inactive),31.4% (inactive)
Cc1ccnc(NS(=O)(=O)c2ccc(N=CC3=C(O)CC(C)(C)CC3=O)cc2)n1,395,2.5% (inactive),-9% (inactive),79.4%,7.7% (inactive),110%,-0.474 (inactive),9.9e-06 (inactive),0.00511 (inactive),7.45% (inactive),1.62% (inactive)
CCn1ncc(C2=NOC(C(=O)NCc3ccc(Cl)cc3)C2)c1C (centres undefined),576,13.4% (inactive),-30.2% (inactive),36.3%,-240% (inactive),102%,-0.421 (inactive),2.6e-05 (inactive),0.0055 (inactive),2.33% (inactive),86.7% (active)
C=CCn1c(COc2ccccc2F)nnc1SCC(=O)N1CC(=O)Nc2ccccc21,390,-23.5% (inactive),28% (inactive),100%,4% (inactive),121%,-0.355 (inactive),2.1e-06 (inactive),0.00612 (inactive),-13.7% (inactive),-13.8% (inactive)
CCCCN(C)Cc1c(C)[nH]c2c(Cl)cccc2c1=O,326,-0.2% (inactive),0.9% (inactive),92.1%,-38.6% (inactive),92.3%,-0.434 (inactive),3.3e-05 (inactive),0.00844 (inactive),7.84% (inactive),23.5% (inactive)
CCNC(=O)CC(=O)Nc1ccccc1C(=O)O,725,-14.7% (inactive),11.3% (inactive),90.3%,-35.3% (inactive),118%,-0.282 (inactive),-2.6e-05 (inactive),0.00586 (inactive),17.2% (inactive),16.6% (inactive)
Cc1nc(N2CCOCC2)[nH]c(=O)c1CCC(C)C,417,-3.4% (inactive),6.3% (inactive),107%,28.7% (inactive),57.6%,-0.4 (inactive),2.6e-05 (inactive),0.0057 (inactive),15.6% (inactive),21.2% (inactive)
O=C(O)C1C2C=CC(O2)C1C(=O)NCc1ccc(Cl)cc1 (centres undefined),714,-7.5% (inactive),22.6% (inactive),95.5%,16.4% (inactive),100%,-0.531 (inactive),-3.3e-05 (inactive),0.0043 (inactive),11.9% (inactive),5.33% (inactive)
CSc1nnc2n(CCc3ccccc3)c(=O)c3c4c(sc3n12)CCCC4,295,-21.3% (inactive),-2.1% (inactive),106%,-22% (inactive),112%,-0.476 (inactive),-2.9e-05 (inactive),0.00521 (inactive),7.14% (inactive),-1.7% (inactive)
CCSc1nnc(NC(=O)CSc2ncccn2)s1,278,0.5% (inactive),-3% (inactive),105%,-42.2% (inactive),111%,-0.529 (inactive),-4.9e-05 (inactive),0.00524 (inactive),-9.35% (inactive),4% (inactive)
CCCCOc1ccc(-c2nnn(CC(=O)Nc3ncc(CC(=O)OCC)s3)n2)cc1,613,36.4% (active),18.6% (inactive),108%,-79% (inactive),79.4%,-0.4 (inactive),6.8e-06 (inactive),0.00855 (inactive),13.5% (inactive),23.8% (inactive)
